Active and inactive are the calls of the source. The calls are words filed in the database; no cut-off is given here.
Assays:
BMDM = assay: Cytotoxicity against M-CSF-stimulated C57/BL6 mouse bone marrow macrophages assessed as reduction in cell viability up to 10 uM measured after 2 days by MTT assay; assay type: cell-based; conditions: 48 h
[1] = target: T1, Tumor necrosis factor ligand superfamily member 11/11A (Mus musculus) (UniProt O35235+O35305); assay: Inhibition of RANKL-RANK protein-protein interaction in C57/BL6 mouse bone marrow macrophage assessed as suppression of M-CSF/mRANKL-induced osteoclastogenesis by measuring reduction in cathepsin K mRNA level measured after 3 days by Trizol-reagent-based qRT-PCR analysis
Method in brief: (§1)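 BMMs were treated with graded compound concentrations during RANKL-driven osteoclastogenesis. On day 3 of culture, NFATc1, TRAP and cathepsin K transcripts were quantified by real-time PCR.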

[2] = target: T2, Tumor necrosis factor ligand superfamily member 11 (Homo sapiens) (UniProt O14788); assay: (§2) Inhibition of RANK binding to human RANKL measured after 1 h by surface plasmon resonance analysis
T2 sequence (whole entry): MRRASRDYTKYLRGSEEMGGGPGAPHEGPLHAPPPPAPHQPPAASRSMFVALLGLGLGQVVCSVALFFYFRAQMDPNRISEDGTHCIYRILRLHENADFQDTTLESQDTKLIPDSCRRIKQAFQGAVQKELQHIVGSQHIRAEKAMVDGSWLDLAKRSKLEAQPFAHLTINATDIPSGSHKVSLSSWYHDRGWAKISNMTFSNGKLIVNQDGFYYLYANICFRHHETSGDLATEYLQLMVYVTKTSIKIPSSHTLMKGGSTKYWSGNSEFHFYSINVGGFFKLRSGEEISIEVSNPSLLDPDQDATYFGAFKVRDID

[3] = target: T3, Tumor necrosis factor ligand superfamily member 11 (Homo sapiens, UniProt O14788); assay: as §2
T3 sequence (O14788 whole entry): T2 sequence (whole entry)

[4] = target: T1, Tumor necrosis factor ligand superfamily member 11/11A (Mus musculus); assay: Inhibition of RANKL-RANK protein-protein interaction in C57/BL6 mouse bone marrow macrophage assessed as suppression of M-CSF/mRANKL-induced osteoclastogenesis by measuring reduction in TRAP activity at 5 uM measured after 3 days by colorimetric assay relative to control
Method in brief: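 BMMs were incubated with the test compound at 5 μM, together with RANKL (50 ng/mL) and M-CSF (20 ng/mL), for 3 days. Osteoclastogenesis was then read out as tartrate-resistant acid phosphatase (TRAP) activity.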

[5] = target: T1, Tumor necrosis factor ligand superfamily member 11/11A (Mus musculus); assay: (§3) Inhibition of RANKL-RANK protein-protein interaction in C57/BL6 mouse bone marrow macrophage assessed as suppression of M-CSF/mRANKL-induced osteoclast differentiation by measuring decrease in multinucleated TRAP+ cells at 10 uM supplemented with fresh medium containing compounds every 2 days for 5 to 6 days by TRAP staining-based microscopic analysis relative to control; assay type: cell-based
Method in brief: (§4)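 Bone marrow macrophages were exposed to the test compound at the indicated concentrations for 5 days under M-CSF/RANKL stimulation. TRAP-positive multinucleated cells were then counted as the measure of osteoclast formation.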

[6] = target: T1, Tumor necrosis factor ligand superfamily member 11/11A (Mus musculus); assay: as §3, with “5” for “10”; assay type: cell-based; method in brief: as §4
[7] = target: T1, Tumor necrosis factor ligand superfamily member 11/11A (Mus musculus); assay: Inhibition of RANKL-RANK protein-protein interaction in C57/BL6 mouse bone marrow macrophage assessed as suppression of M-CSF/mRANKL-induced osteoclastogenesis by measuring reduction in TRAP mRNA level measured after 3 days by Trizol-reagent-based qRT-PCR analysis; method in brief: as §1
[8] = target: T4, Tumor necrosis factor ligand superfamily member 11/11A (Mus musculus, UniProt O35235+O35305); assay: as §3, with “cells” for “cells at 10 uM”, “analysis” for “analysis relative to control”; assay type: cell-based; method in brief: as §4
T4 sequence (O35235 whole entry): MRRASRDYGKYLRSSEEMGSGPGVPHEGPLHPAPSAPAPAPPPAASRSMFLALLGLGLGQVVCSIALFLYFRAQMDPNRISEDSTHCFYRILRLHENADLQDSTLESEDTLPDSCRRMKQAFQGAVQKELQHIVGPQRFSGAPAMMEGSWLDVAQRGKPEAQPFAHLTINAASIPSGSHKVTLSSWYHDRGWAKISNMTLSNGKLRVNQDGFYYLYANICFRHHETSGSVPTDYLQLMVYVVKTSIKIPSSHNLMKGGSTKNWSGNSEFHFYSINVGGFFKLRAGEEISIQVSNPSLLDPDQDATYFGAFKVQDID
T4 sequence (O35305 whole entry): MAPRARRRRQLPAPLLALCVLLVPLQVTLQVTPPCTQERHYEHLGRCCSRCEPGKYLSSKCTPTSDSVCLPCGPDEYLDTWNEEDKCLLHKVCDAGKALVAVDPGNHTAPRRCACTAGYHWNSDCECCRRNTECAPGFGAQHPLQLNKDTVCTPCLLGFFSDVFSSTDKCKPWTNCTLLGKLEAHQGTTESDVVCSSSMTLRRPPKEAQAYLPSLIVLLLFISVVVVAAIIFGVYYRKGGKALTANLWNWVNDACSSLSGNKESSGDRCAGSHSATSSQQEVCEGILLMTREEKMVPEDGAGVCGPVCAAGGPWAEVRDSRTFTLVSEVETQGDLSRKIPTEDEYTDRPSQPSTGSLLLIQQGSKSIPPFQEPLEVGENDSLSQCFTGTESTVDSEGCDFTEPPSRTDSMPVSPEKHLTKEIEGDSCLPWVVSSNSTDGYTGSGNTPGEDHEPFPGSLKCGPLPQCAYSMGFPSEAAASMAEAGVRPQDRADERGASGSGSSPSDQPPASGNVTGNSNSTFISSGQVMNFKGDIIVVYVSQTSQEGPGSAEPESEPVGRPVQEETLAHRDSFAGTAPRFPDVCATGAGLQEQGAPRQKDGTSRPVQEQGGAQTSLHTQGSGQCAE

[9] = target: T1, Tumor necrosis factor ligand superfamily member 11/11A (Mus musculus); assay: as above; assay type: cell-based; method in brief: as §4
[10] = target: T1, Tumor necrosis factor ligand superfamily member 11/11A (Mus musculus); assay: Inhibition of RANKL-RANK protein-protein interaction in C57/BL6 mouse bone marrow macrophage assessed as suppression of M-CSF/mRANKL-induced osteoclastogenesis by measuring reduction in NFATc1 mRNA level measured after 3 days by Trizol-reagent-based qRT-PCR analysis; method in brief: as §1
[11] = target: T3, Tumor necrosis factor ligand superfamily member 11; assay: Binding affinity to human RANKL by surface plasmon resonance analysis
[12] = target: T1, Tumor necrosis factor ligand superfamily member 11/11A (Mus musculus); assay: Inhibition of RANKL-RANK protein-protein interaction in C57/BL6 mouse bone marrow macrophage assessed as suppression of M-CSF/mRANKL-induced osteoclastogenesis by measuring reduction in TRAP mRNA level at 2.5 uM measured after 3 days by Trizol-reagent-based qRT-PCR analysis; method in brief: as §1
[13] = target: T1, Tumor necrosis factor ligand superfamily member 11/11A (Mus musculus); assay: Inhibition of RANKL-RANK protein-protein interaction in C57/BL6 mouse bone marrow macrophage assessed as suppression of M-CSF/mRANKL-induced osteoclastogenesis by measuring reduction in c-fos expression measured after 3 days by Western blot analysis
[14] = target: T1, Tumor necrosis factor ligand superfamily member 11/11A (Mus musculus); assay: as §3, with “5” for “10”, “analysis” for “analysis relative to control”; assay type: cell-based; method in brief: as §4
Tumor necrosis factor = Tumor necrosis factor (Homo sapiens, UniProt P01375); assay: Binding affinity to human TNFalpha by surface plasmon resonance analysis
[15] = target: T1, Tumor necrosis factor ligand superfamily member 11/11A (Mus musculus); assay: Inhibition of RANKL-RANK protein-protein interaction in C57/BL6 mouse bone marrow macrophage assessed as suppression of M-CSF/mRANKL-induced osteoclastogenesis by measuring reduction in NFATc1 expression measured after 3 days by Western blot analysis
[16] = target: T1, Tumor necrosis factor ligand superfamily member 11/11A (Mus musculus); assay: Inhibition of RANKL-RANK protein-protein interaction in C57/BL6 mouse bone marrow macrophage assessed as suppression of M-CSF/mRANKL-induced osteoclastogenesis by measuring reduction in NFATc1 mRNA level at 2.5 uM measured after 3 days by Trizol-reagent-based qRT-PCR analysis; method in brief: as §1
[17] = target: T1, Tumor necrosis factor ligand superfamily member 11/11A (Mus musculus); assay: Inhibition of RANKL-RANK protein-protein interaction in C57/BL6 mouse bone marrow macrophage assessed as suppression of M-CSF/mRANKL-induced osteoclastogenesis by measuring reduction in cathepsin K mRNA level at 2.5 uM measured after 3 days by Trizol-reagent-based qRT-PCR analysis; method in brief: as §1
[18] = target: T1, Tumor necrosis factor ligand superfamily member 11/11A (Mus musculus); assay: as §3, with “nuclei number of F-actin ring formation” for “multinucleated TRAP+ cells”, “5” for “10”, “rhodamine phalloidin/DAPI” for “TRAP”, “analysis” for “analysis relative to control”; assay type: protein assay
[19] = Cytotoxicity against M-CSF-stimulated C57/BL6 mouse bone marrow macrophages assessed as cell viability at 10 uM measured after 2 days by MTT assay (reference value: 100%); assay type: cell-based; conditions: M-CSF-stimulated bone marrow macrophages (BMDM), read-out: Activity
[20] = target: T1, Tumor necrosis factor ligand superfamily member 11/11A (Mus musculus); assay: Inhibition of RANKL-RANK protein-protein interaction in C57/BL6 mouse bone marrow macrophage assessed as suppression of M-CSF/mRANKL-induced bone resorption at 1 to 5 uM measured after 2 days by toluidine blue staining-based confocal microscopic analysis
[21] = target: T1, Tumor necrosis factor ligand superfamily member 11/11A (Mus musculus); assay: as §3, with “nuclei size of F-actin ring formation” for “multinucleated TRAP+ cells”, “5” for “10”, “rhodamine phalloidin/DAPI” for “TRAP”, “analysis” for “analysis relative to control”; assay type: protein assay

Chain of Tumor necrosis factor (P01375 whole entry): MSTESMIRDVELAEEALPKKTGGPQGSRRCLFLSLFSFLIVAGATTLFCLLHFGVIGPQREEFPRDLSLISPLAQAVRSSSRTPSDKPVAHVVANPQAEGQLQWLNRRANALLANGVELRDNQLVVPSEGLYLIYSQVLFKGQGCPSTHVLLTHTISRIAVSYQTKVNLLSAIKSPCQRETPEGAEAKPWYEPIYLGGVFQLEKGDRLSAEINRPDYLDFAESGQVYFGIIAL

Cc1cccc(C)c1NC(=O)C(Cc1c[nH]c2ccccc12)NC(=O)OCc1ccccc1 (racemic)
Activity (BMDM): Non-Toxic | inhibition [1]: Dose-dependent effect | inhibition [2]: Dose-dependent effect | IC50 [3]: 26.2 µM | inhibition [4]: 54.9 to 68.4% | inhibition [5]: 93.3% | inhibition [6]: 50% | inhibition [7]: Dose-dependent effect | IC50 [8]: 6.6 µM | inhibition [9]: Dose-dependent effect | inhibition [10]: Dose-dependent effect | Kd [11]: 9.8 µM

Cc1cccc(C)c1NC(=O)C(Cc1c[nH]c2ccccc12)NCCCc1ccccc1 (racemic)
inhibition [12]: Active | inhibition [13]: Dose-dependent effect | inhibition [14]: 100% | Kd (Tumor necrosis factor): 93.6 µM | inhibition [15]: Dose-dependent effect | inhibition [4]: 92.9% | inhibition [16]: Active | inhibition [9]: Dose-dependent effect | inhibition [17]: Active | inhibition [18]: Dose-dependent effect | Kd [11]: 0.614 µM | viability at 48 h, 10 µM [19]: 110% | inhibition [20]: Active | inhibition [21]: Dose-dependent effect
